Experimental data from paper PMC7028313 (ACS chemical neuroscience, 2019).

Tests used:
[1] = system: NF-κB (p50, p52, p65, RelB, c-Rel) in SH-SY5Y cells; assay: Nuclear NF-κB DNA-binding ELISA; format: cell-based, human
[2] = system: mitochondrial membrane potential (Δψm) in SH-SY5Y cells; assay: JC-10 mitochondrial membrane potential assay; format: cell-based, human
[3] = system: p38α/β; conditions: read-out: IC50 p38α/β; cited from earlier work
[4] = molecular target: GSK-3β (Homo sapiens, UniProt P49841); assay: ADP-Glo kinase luminescent assay; format: biochemical; conditions: 1 μM TPPU, in comparison with p38β
Chain of GSK-3β (P49841 whole entry): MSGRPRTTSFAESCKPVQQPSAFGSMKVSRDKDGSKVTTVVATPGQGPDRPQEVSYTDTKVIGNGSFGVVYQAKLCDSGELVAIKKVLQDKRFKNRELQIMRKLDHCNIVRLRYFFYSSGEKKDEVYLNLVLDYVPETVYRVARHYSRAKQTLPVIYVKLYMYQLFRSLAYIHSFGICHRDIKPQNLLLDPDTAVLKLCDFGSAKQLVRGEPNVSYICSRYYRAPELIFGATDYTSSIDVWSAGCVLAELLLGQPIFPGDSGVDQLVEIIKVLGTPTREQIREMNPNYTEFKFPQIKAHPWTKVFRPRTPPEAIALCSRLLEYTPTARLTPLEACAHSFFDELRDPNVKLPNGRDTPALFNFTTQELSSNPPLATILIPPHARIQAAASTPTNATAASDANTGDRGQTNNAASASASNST

[5] = system: SH-SY5Y cells; assay: Neuronal morphology analysis under Aβ42; format: cell-based, human; conditions: 100 nM pretreatment then 10 μM Aβ42, 72 h
[6] = system: sEH in SH-SY5Y cells; assay: Cellular sEH activity in SH-SY5Y cells, [3H]-t-DPPO substrate; format: cell-based, human; conditions: 10, 100 and 1000 nM for 24 h
[7] = system: p38α; assay: ADP-Glo kinase luminescent assay; format: biochemical, human; conditions: 1 μM TPPU
In short: (§1)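 Test compound at 1 μM, or 0.2% PEG 400 vehicle. Incubated 1 h at room temperature, then ADP-Glo luminescence read. Staurosporine 1 μM served as reference. Activity expressed relative to vehicle. Duplicates, six independent experiments.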

[8] = system: AMPKA2; assay: ADP-Glo kinase luminescent assay; format: biochemical, human; conditions: 1 μM TPPU, in comparison with p38β
In short: as §1

[9] = molecular target: p38β kinase (Homo sapiens, UniProt Q15759); assay: ADP-Glo kinase luminescent assay; format: biochemical; conditions: 1 μM TPPU, relative to vehicle control
Chain of p38β kinase (Q15759 whole entry): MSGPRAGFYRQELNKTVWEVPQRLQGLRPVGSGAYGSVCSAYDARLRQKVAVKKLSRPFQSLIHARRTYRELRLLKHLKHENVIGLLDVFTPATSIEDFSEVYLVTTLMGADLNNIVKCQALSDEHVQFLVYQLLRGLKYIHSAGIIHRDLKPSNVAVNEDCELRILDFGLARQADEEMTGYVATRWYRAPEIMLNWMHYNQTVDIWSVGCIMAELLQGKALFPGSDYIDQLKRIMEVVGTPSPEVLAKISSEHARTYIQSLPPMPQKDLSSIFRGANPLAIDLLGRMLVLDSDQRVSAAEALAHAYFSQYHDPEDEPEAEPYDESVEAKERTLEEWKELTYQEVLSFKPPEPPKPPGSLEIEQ

[10] = molecular target: T1, p38γ kinase (Homo sapiens, UniProt P53778); assay: ADP-Glo kinase luminescent assay; format: biochemical; conditions: 1 μM TPPU, relative to vehicle control
T1 sequence (P53778 1-367): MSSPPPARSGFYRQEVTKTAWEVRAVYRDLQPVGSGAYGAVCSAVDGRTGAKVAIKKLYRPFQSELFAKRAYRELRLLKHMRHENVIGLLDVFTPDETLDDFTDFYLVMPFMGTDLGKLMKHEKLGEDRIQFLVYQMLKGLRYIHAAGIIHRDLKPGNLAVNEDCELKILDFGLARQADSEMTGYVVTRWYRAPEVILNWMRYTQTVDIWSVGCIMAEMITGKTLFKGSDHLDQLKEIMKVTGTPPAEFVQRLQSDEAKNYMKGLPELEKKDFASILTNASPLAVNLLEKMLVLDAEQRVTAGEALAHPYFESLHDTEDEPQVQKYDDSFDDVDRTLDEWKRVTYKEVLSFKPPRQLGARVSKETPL

[11] = system: CK1α1; assay: ADP-Glo kinase luminescent assay; format: biochemical, human; conditions: 1 μM TPPU, in comparison with p38β
In short: as §1

[12] = system: Tau pS396 in SH-SY5Y cells; assay: Anti-tau hyperphosphorylation ELISA; format: cell-based, human
[13] = system: Aβ42 neurotoxicity in SH-SY5Y cells; assay: Anti-Aβ42 neurotoxicity assay; format: cell-based, human; conditions: 0.1 μM pretreatment 1 h then 10 μM Aβ42 72 h
[14] = system: p38δ; assay: ADP-Glo kinase luminescent assay; format: biochemical, human; conditions: 1 μM TPPU
In short: as §1

[15] = system: SH-SY5Y cells; assay: Cell viability / cytotoxicity MTS assay; format: cell-based, human; conditions: TPPU alone, 72 h
[16] = system: sEH; conditions: read-out: IC50 sEH; cited from earlier work

Compound: C[C@@H]1C[C@H]2[C@@H]3CCC4=CC(=O)C=C[C@]4(C)[C@@]3(F)[C@@H](O)C[C@]2(C)[C@@]1(O)C(=O)CO [DEX, dexamethasone, reference compound]
- levels of NF-κB subunits in neuronal nuclei ([1]; 0.1 μM DEX pretreatment 1 h then 5 μM Aβ42 8 h): significantly reduced levels of all five NF-κB subunits

Compound: N#CC(C#N)=NNc1ccc(OC(F)(F)F)cc1 [FCCP, carbonyl cyanide-4-(trifluoromethoxy)phenylhydrazone]
- Δψm depolarization (reference ionophore) ([2]; FCCP 50 μM): depolarized Δψm

Compound: CCC(=O)N1CCC(NC(=O)Nc2ccc(OC(F)(F)F)cc2)CC1 [TPPU]
- inhibition of kinase activity [4]: weakly inhibited
- neuronal morphology / Aβ42 toxicity [5]: effectively relieved Aβ42 toxicity
- cellular sEH activities [6]: significantly decreased cellular sEH activities in a dose-dependent manner
- inhibitory effect on kinase activity [7]: not significant
- inhibition of kinase activity [8]: weakly inhibited
- remaining kinase activity [9]: 36%
- remaining kinase activity [10]: 49%
- inhibition of kinase activity [11]: weakly inhibited
- nuclear translocation of NF-κB subunits ([1]; 0.05 and 0.1 μM pretreatment 1 h then 5 μM Aβ42 8 h, p < 0.0001): inhibited nuclear translocation of all five subunits
- Aβ42-induced tau phosphorylation level at pS396 ([12]; 0.01, 0.1 and 1 μM pretreatment 1 h then 10 μM Aβ42 72 h, p < 0.0001): significantly mitigated
- alleviation of tau hyperphosphorylation compared with SB202190 ([12]; TPPU 0.01 μM versus SB202190 0.05 μM): stronger alleviative effect
- neuroprotection (cell viability) [13]: effective neuroprotection
- inhibitory effect on kinase activity [14]: not significant
- tolerable and nontoxic dose [15]: ≤ 1000 nM

Compound: epoxyeicosatrienoic acids [EETs, reference compound]
- neuroprotection (cell viability) [13]: effective neuroprotection
- loss of Δψm induced by Aβ42 ([2]; 0.1 μM pretreatment, 10 μM Aβ42 72 h): attenuated the loss of Δψm
